# An excerpt weighted towards active compounds, which were near 3.1% of everything screened.
# OX1R antag-1: blocks the human orexin 1 receptor. AID 434989. CHO/OX1R cells, Fluo-8 calcium fluorescence, orexin A. hit rate 0.43% among 330,000. O43613. inhibition, % at 5 µM;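 active = inhibition above its plate's threshold, mean inhibition of all tested compounds on the plate plus 3 SD, cut at about 37% in these data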;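 note: 0% = orexin A challenge wells and 100% = SB-334867-A antagonist wells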
# Target sequence (O43613 whole entry, looked up): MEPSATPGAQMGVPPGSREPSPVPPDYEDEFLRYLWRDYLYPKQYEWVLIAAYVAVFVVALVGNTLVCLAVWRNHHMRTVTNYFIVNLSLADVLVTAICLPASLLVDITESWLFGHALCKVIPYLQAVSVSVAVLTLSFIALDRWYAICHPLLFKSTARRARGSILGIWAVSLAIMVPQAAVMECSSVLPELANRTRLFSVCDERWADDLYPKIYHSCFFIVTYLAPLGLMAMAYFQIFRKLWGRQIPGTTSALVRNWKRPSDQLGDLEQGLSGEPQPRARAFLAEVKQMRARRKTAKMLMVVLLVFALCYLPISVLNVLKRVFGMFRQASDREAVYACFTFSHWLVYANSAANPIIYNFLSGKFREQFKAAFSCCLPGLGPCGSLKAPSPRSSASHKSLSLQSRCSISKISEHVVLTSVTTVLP
# GPR7 antagonist: human neuropeptides B/W receptor 1 antagonism | GPR7-expressing cells, fluorescence antagonist assay | inhibition, % at 4.4 µM | hit rate 1.1% among 290,000; in the data active = inhibition above about 16%, passing the limit was not always enough;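 note: cells stimulated with the agonist NPW; 0% = agonist with vehicle and 100% = vehicle without agonist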
# GalR3 antag: blocks the human galanin receptor 3 | O60755 | inhibition, % at 3 µM | HEK293 GalR3-CNG cAMP membrane potential fluorescence; galR3 body fused to GalR1 C-terminus | hit rate 0.44% among 360,000;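 active = inhibition above the screen-wide average plus 3 SD, cut at about 13% in these data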;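 note: forskolin and galanin both at EC90 stimulate the cells; cAMP rise reported by CNG channel membrane potential dye signal; 0% = forskolin plus galanin with DMSO and 100% = forskolin alone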
# OX1R antag-2: OX1R (human) antagonism; O43613; OX1R-expressing cells, FRET antagonist read-out; inhibition, % at 6.6 µM; hit rate 1.8% among 330,000; AID 485270; in the data active = inhibition mostly above about 38%, no sharp cut-off; inactive = mostly below about 40%;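 note: 0% = agonist challenge alone and 100% = reference antagonist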
# CHO parental Ca: counter-screen: ATP calcium response change in parental CHO cells; parental CHO-K1, ATP-induced calcium, Fluo-8 fluorescence; inhibition, % at 5.6 µM; hit rate 0.63% among 330,000;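 active = inhibition above that plate's mean sample inhibition plus 3 SD, cut at about 26% in these data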;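 note: 0% = ATP-challenged DMSO wells and 100% = DMSO wells without ATP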
#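 Material: Parental CHO cells | Reagent: ATP | Compound dosing: Single nominal dose of 5.6 µM per compound | Detection: Intracellular calcium via Fluo-8 no-wash fluorescent dye | Read-out: % inhibition of ATP-induced calcium mobilization | Benchmarks: Low control ATP plus DMSO, high control DMSO only | Replicates: Singlicate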
# * hit, by the source's call; · = no result given.
SMILES,OX1R antag-1,GPR7 antagonist,GalR3 antag,OX1R antag-2,CHO parental Ca
COc1cc(NC(=O)c2ccc3c(c2)OCO3)c2ncccc2c1,-5,-6,4,67*,-12
O=C(O)c1cnc(-c2ccccc2)nc1-c1ccccc1,3,-5,-5,62*,-9
COC(=O)C1=C(C)N(C)C(=NCc2ccc3c(c2)OCO3)NC1c1ccc(F)cc1 (centres undefined),·,·,-5,·,·
c1cncc(-c2nc(NCC3CCCO3)c3ccccc3n2)c1 (centres undefined),-16,5,·,31,-4
O=C(Nc1nccs1)[C@@H]1CC=C[C@@H]2CCN(Cc3ccccc3)C(=O)[C@@H]21,6,·,-2,68*,-17
Cc1ncc(CO)c(/C=N/NC(=O)c2cc3c(s2)CCCC3)c1O,-20,-9,-6,50*,-12
CCN1C(=O)c2cccc3c(NC(=O)C(C)(C)C)ccc1c23,-18,4,-1,18,-10
CCOC(=O)C[C@@H]1OC[C@H](CO)N1S(=O)(=O)c1ccc(C)cc1,·,·,-3,·,·
Cc1cc(-c2n[nH]c(=S)n2Cc2ccccc2)cs1,-23,22*,-2,0,-16
CC(C)(C)OC(=O)N1CCC2CCN(CCc3ccccc3)CC21 (centres undefined),·,·,0,·,·
Cc1ccc(C(=O)NNC(=S)NC(=O)c2ccc(Cl)cc2)cc1,71*,13,-5,3,34*
CC(=O)c1ccc(NC(=O)Nc2ccc(Cl)cc2)cc1,33,18,-3,27,-6
CNc1cc(-c2ccc(CC#N)cc2)ncn1,·,·,1,·,·
CC(=O)N/C(=C/c1ccc([N+](=O)[O-])cc1)C(=O)O,-8,-5,0,33,-6
Cc1ccc(NC(=O)c2ccccc2NS(=O)(=O)c2ccc(Cl)s2)cc1S(=O)(=O)N1CCOCC1,21,11,-3,63*,1
CC(C)C[C@@H]1O[C@H](CCc2ccccc2)Cc2[nH][nH]c(=O)c21,·,·,-7,·,·
COc1ccc(S(=O)(=O)N(CC(=O)N/N=C/c2cccs2)c2ccc(C)cc2)cc1OC,-6,-2,1,53,-10
CNC(=O)COC(=O)/C=C/c1cn(-c2ccccc2)nc1-c1ccc2c(c1)OCCO2,-9,-6,9,19,3
COc1ccc(C(=O)Nc2ccccc2N2CCN(C(=O)C(C)C)CC2)cc1Cl,-35,-5,-1,31,-37
O=C(Nc1nccs1)c1cn(-c2ccccc2)nc1-c1ccccc1,-24,19*,-4,44,-18
CC(C)N(c1cc(=O)nc2ccccn12)C(C)C,·,·,2,·,·
CCc1c(C)nc2[nH]ncn2c1=O,·,·,-2,·,·
O=C(CN1CCN(S(=O)(=O)c2ccc(Br)cc2)CC1)Nc1ccc(F)cc1F,-8,13,-3,3,-10
COc1ccc(OC)c(N(CC(=O)NCCSCc2ccco2)S(=O)(=O)c2ccccc2)c1,-3,10,-12,51*,-15
CC1CN(C(=O)COC(=O)c2cc([N+](=O)[O-])ccc2Cl)CC(C)O1 (centres undefined),-2,-14,7,41*,-10
SMILES,OX1R antag-1,GPR7 antagonist,GalR3 antag,OX1R antag-2,CHO parental Ca
CN(C)C(=O)CSc1nnc(-c2ccco2)n1-c1ccccc1,·,·,-5,·,·
O=C(O)c1cccc(NC(=S)NC(=O)c2ccc(-c3ccc(Cl)cc3)o2)c1,-9,15,-5,12,-10
CC1CCCCC1NC(=S)Nc1ccc(SC(F)F)cc1 (centres undefined),40*,5,-4,63,32
COc1ccc(NC(=O)c2sc(-c3ccccc3)nc2C)c(OC)c1,-3,-20,-7,43*,-38
COc1ccc(OC)c(/C=C/C(=O)Nc2ccc3c(c2)CCC3)c1,-26,-9,0,69*,-10
Cc1cc(C)c(C#N)c(OCC2CCCO2)n1 (centres undefined),·,·,-3,·,·
O=c1c2ccccc2nnn1Cc1ccco1,·,·,-6,·,·
Cc1cccc(C)c1NC(=O)CN(c1ccccn1)S(=O)(=O)c1ccccc1,-15,-9,-1,16,25*
COC(=O)CN(c1cc(C(F)(F)F)ccc1Cl)S(C)(=O)=O,-6,-7,4,4,-12
O=C1C(=O)N(CCCN2CCOCC2)C(c2ccc(F)cc2)/C1=C(/O)c1ccccc1 (centres undefined),-5,-14,-11,-10,-7
CC(C)c1ccc(NC(=O)CCNS(=O)(=O)c2cccc3nsnc23)cc1,-4,-9,-5,14,-9
COc1ccc(/C=C2\SC(N3CCCCC3)=NC2=O)cc1,-20,22,-9,23,-26
O=C(Nc1nc(-c2ccccc2)cs1)c1ccc2c(=O)n3c(nc2c1)CCCCC3,21,-13,4,51*,15
CCOC(COC(=O)c1ccccc1C(=O)O)c1ccccc1 (centres undefined),·,·,-3,·,·
O=C(C[C@@H]1C=C[C@@H](NC(=O)c2cccnc2)[C@@H](CO)O1)NCc1ccncn1,·,·,-6,·,·
CC(=O)N1CCN(c2cc(-c3ccccc3)nc3cc(-c4cccc(Cl)c4)nn23)CC1,·,·,-5,·,·
Cc1ccn2cc(-c3cccc([N+](=O)[O-])c3)nc2c1,-25,-7,-1,66*,-18
O=C(Nc1ccc(S(=O)(=O)N2CCCCC2)cc1)c1ccccc1Cl,-4,19,-4,21,-3
COc1ccc(-c2cnc3c(NC=O)cc(-c4cc(OC)c(OC)c(OC)c4)cn23)cc1OC,·,·,4,·,·
N#CC(C#N)=NNc1ccc(S(=O)(=O)N2CCCCC2)cc1,1,-8,-3,57*,-15
COc1ccc(Cl)cc1CC1(C)C(=O)Nc2c(Cl)cccc21 (centres undefined),·,·,-4,·,·
COc1ccc(NC(=O)CN2C(=O)C3CC=CCC3C2=O)cc1Cl (centres undefined),·,·,0,·,·
CC1CC(C)(C)Nc2ccc(OC(=O)c3ccco3)cc21 (centres undefined),-8,0,-4,69*,-4
COC(=O)c1cn(NC(=O)Cc2cccc(C(F)(F)F)c2)c(=O)c2ccccc12,-8,-7,-3,76*,2
OC[C@@H]1CN(Cc2ccc(Cl)cc2)C[C@H](n2cnc3c(Nc4ccccc4)ncnc32)O1,·,·,-5,·,·
SMILES,OX1R antag-1,GPR7 antagonist,GalR3 antag,OX1R antag-2,CHO parental Ca
COc1ccc(NC(=O)c2cc(-c3ccc(F)cc3OC)n[nH]2)c(C)c1,·,·,-4,·,·
CCOC(=O)C1=CCN(S(=O)(=O)c2ccc(Br)cc2)C1c1ccc(Br)cc1 (centres undefined),·,·,-8,·,·
CCC(=O)NC1=C(NC(C)c2ccccc2)C(=O)c2ccccc2C1=O (centres undefined),-21,-7,8,64*,-12
Cc1ccc(-n2[nH]c(C)c(/C=N/NC(=O)c3ccc(O)cc3O)c2=O)cc1,-5,-3,·,38*,-4
Cn1cccc1C(=O)NC(=O)COC(=O)c1ccccc1O,-10,8,-3,9,-5
O=[N+]([O-])c1ccc(S(=O)(=O)NCCc2ccncc2)cc1,-16,-9,-5,43*,-4
